The values below come from ChEMBL document CHEMBL1135477, “Antifungal agents. 10. New derivatives of 1-[(aryl)[4-aryl-1H-pyrrol-3-yl]methyl]-1H-imidazole, synthesis, anti-candida activity, and quantitative structure-analysis relationship studies” (J Med Chem, 2002).

Common to all, as to type: functional
The subject of series [1] is Candida albicans. Description: In vitro antifungal activity against 40 strains of Candida albicans at pH 5.8; (range is from 0.25 to 64). The gist of the method: (§1)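 Broth serial-dilution MIC against 40 clinical C. albicans isolates from hospitalized patients, grown in Sabouraud broth at pH 7.2 or 5.8. Cells were pre-grown 18 h at 37 °C, inoculated at 10³/mL, and read at 24 h, 37 °C. Doubling dilutions ran 0.25–256 μg/mL from a DMSO/water solution. MIC was the lowest concentration with no visible growth against a DMSO/water blank.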

Series [2] relates to Candida. Description: Tested in vitro for antifungal activity against Candida species. at pH 5.8. The gist of the method: (§2)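 Liquid serial-dilution MIC against 3 freshly isolated clinical Candida strains (two C. glabrata, one C. krusei) in Sabouraud broth at pH 7.2 or 5.8. Inoculum was 10³/mL after 18 h pre-culture at 37 °C, read at 24 h, 37 °C. Range was 0.25–256 μg/mL. Endpoint was no visible growth versus a DMSO/water blank.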

Series [3] has as its system Candida. Kind of series: Tested In vitro for antifungal activity against Candida species. at pH 7.2. The method, boiled down:
as §2

For series [4], the system named is Candida. Description: Tested in vitro for antifungal activity against Candida species. at pH 5.8 (percent of resistant species at 256 ug/mL). The method, boiled down:
(§3)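 Broth serial-dilution test in Sabouraud broth at pH 7.2 or 5.8, against 3 fresh clinical non-albicans isolates (two C. glabrata, one C. krusei). Inocula were 10³/mL, pre-grown 18 h at 37 °C. Compound was twofold-diluted over 0.25–256 µg/mL and read at 24 h, 37 °C for visible growth.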

Series [5] deals with Candida albicans. Kind of series: In vitro antifungal activity against 40 strains of Candida albicans at pH 7.2; (percent of resistant species at 256 ug/mL). The gist of the method: (§4)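 Broth serial-dilution test in Sabouraud broth at pH 7.2 or 5.8, against 40 fresh clinical C. albicans isolates from hospitalized patients. Inocula were 10³/mL, pre-grown 18 h at 37 °C in Sabouraud dextrose broth. Compound from a DMSO/water stock was twofold-diluted over 0.25–256 µg/mL. Visible growth was read at 24 h, 37 °C.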

Series [6] concerns Candida albicans. Description: In vitro antifungal activity against 40 strains of Candida albicans at pH 7.2; minimum inhibitory concentration (range is from 1 to 32). The gist of the method:
as §1

Series [7] concerns Candida albicans. Description: In vitro antifungal activity against 40 strains of Candida albicans at pH 5.8; (percent of resistant species at 256 ug/mL). The gist of the method:
as §4

For series [8], the system named is Candida albicans. Description: In vitro antifungal activity against 40 strains of Candida albicans at pH 7.2. The gist of the method: as §1
The test system of series [9] is Candida. Description: Tested In vitro for antifungal activity against Candida species. at pH 7.2; (percent of resistant species at 256 ug/mL). The method, boiled down:
as §3

The target of series [10] is Lanosterol 14-alpha demethylase (Candida albicans (strain SC5314 / ATCC MYA-2876) (Yeast), UniProt P10613). Kind of series: Anticandida activity- (MIC90 compound) / (MIC90 bifonazole).
Series [11] deals with Candida albicans. Kind of series: In vitro antifungal activity against 40 strains of Candida albicans at pH 5.8. The gist of the method: as §1
Series [12] deals with Candida. Description: Tested In vitro for antifungal activity against Candida species. at pH 7.2; (range is from 2 to 32). The gist of the method: as §2
The test system of series [13] is Candida. Kind of series: Tested in vitro for antifungal activity against Candida species. at pH 5.8 (range is from 4 to 16). The gist of the method: as §2
Series [14] has as its system Candida. Kind of series: Tested in vitro for antifungal activity against Candida species. at pH 5.8; range is from 1 to 64. The gist of the method:
as §2

Series [15] concerns Candida albicans. Kind of series: In vitro antifungal activity against 40 strains of Candida albicans at pH 5.8; value ranges from 0.5 to 4). The method, boiled down: as §1
The test system of series [16] is Candida. Description: Tested In vitro for antifungal activity against Candida species. at pH 7.2; (range is from 4 to 16). The gist of the method:
as §2

The test system of series [17] is Candida albicans. Kind of series: In vitro antifungal activity against 40 strains of Candida albicans at pH 5.8; value ranges from 128 to >256. The gist of the method: as §1
In series [18] the test system is Candida. Description: Tested in vitro for antifungal activity against Candida species. at pH 5.8; (percent of resistant species at 256 ug/mL). The gist of the method: as §3
Series [19] concerns Candida. Description: Tested in vitro for antifungal activity against Candida species. at pH 7.2. The method, boiled down:
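Fresh clinical isolates (two C. glabrata, one C. krusei) were pre-grown 18 h at 37 °C in Sabouraud dextrose broth. Broth double-dilution was run in Sabouraud broth at pH 5.8 or 7.2 over 0.25–256 µg/mL from a DMSO/water stock, with 10³/mL inoculum.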

Series [20] concerns Candida. Description: Tested in vitro for antifungal activity against Candida species. at pH 7.2; (percent of resistant species at 256 ug/mL). The method, boiled down:
as §3

In series [21] the test system is Candida albicans. Description: In vitro antifungal activity against 40 strains of Candida albicans at pH 7.2; minimum inhibitory concentration; value ranges from 128 to >256. The gist of the method:
as §1

Series [22] relates to Candida albicans. Kind of series: Compound was tested for its anti-candida activity, expressed as ratio of minimum inhibitory concentration.

Each structure is given as a SMILES string. Values after ≈ are worked out from the molar mass of the structure shown. Bounds are passed on as bounds.

Chain of Lanosterol 14-alpha demethylase (P10613 whole entry): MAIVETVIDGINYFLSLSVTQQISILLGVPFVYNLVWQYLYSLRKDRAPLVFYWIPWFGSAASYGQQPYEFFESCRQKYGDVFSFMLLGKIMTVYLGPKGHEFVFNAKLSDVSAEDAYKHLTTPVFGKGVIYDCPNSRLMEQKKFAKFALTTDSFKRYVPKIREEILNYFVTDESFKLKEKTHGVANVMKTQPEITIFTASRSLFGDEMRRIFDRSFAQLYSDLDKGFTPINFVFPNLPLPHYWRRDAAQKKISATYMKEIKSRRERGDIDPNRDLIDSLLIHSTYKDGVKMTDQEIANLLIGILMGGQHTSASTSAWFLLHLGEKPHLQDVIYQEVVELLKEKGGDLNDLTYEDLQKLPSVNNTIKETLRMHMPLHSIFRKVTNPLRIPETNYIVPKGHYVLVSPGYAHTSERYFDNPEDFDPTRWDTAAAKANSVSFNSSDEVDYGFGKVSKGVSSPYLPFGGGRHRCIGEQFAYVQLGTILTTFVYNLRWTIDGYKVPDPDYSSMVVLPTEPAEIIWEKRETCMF

A word on the MIC: it is the lowest concentration found to suppress growth. Read a low MIC as inhibition by little substance. The term MIC50 denotes the lowest concentration that inhibits either 50% of growth or 50% of the strains tested, depending on the study. The MIC90 is an inhibitory concentration at the 90% level, which refers to growth in some studies and to a panel of isolates in others. Higher therefore signals weaker potency. For `Clc1ccc([C@H](c2c[nH]cc2-c2ccc(-n3cccc3)cc2)n2ccnc2)c(Cl)c1`, the Range came to 64 µg/mL in the series with Candida albicans [1], 32 µg/mL in the series with Candida albicans [6], 32 µg/mL in the series with Candida [12] and 16 µg/mL in the series with Candida [13]. The MIC in the series with Candida [2] is 9.3 µg/mL (≈ 21.5 µM); in the series with Candida [3] it was 14.1 µg/mL (≈ 32.6 µM); with Candida albicans [8] it was 4.4 µg/mL (≈ 10.2 µM); with Candida albicans [11], 3.95 µg/mL (≈ 9.12 µM). In addition, the MIC50 was 8 µg/mL (≈ 18.5 µM) in the series with Candida [2], 4 µg/mL (≈ 9.23 µM) with Candida [3], 2 µg/mL (≈ 4.62 µM) against Candida albicans [8] and 2 µg/mL (≈ 4.62 µM) against Candida albicans [11]. The MIC90 was 16 µg/mL (≈ 36.9 µM) against Candida [2], 32 µg/mL (≈ 73.8 µM) in the series with Candida [3], 4 µg/mL (≈ 9.23 µM) with Candida albicans [8] and 4 µg/mL (≈ 9.23 µM) with Candida albicans [11]. In addition, the Resistance in the series on Candida [4], with Candida albicans [5], with Candida albicans [7] and with Candida [9] was 0% throughout. For the same compound, the Ratio in series [10] is 0.72.
As for `Cn1cc(-c2ccc(Cl)cc2)c([C@H](c2ccc(Cl)cc2Cl)n2ccnc2)c1`, the Range in the series with Candida [14] came out at 64 µg/mL; in the series on Candida albicans [15] it was 4 µg/mL; with Candida albicans [6] it was 32 µg/mL; in the series with Candida [16] it was 16 µg/mL. Also, the MIC came to 4.5 µg/mL (≈ 10.8 µM) against Candida [2], 6.1 µg/mL (≈ 14.6 µM) with Candida [3], 5.3 µg/mL (≈ 12.7 µM) in the series on Candida albicans [8] and 2.54 µg/mL (≈ 6.09 µM) with Candida albicans [11]. Besides, the MIC50 in the series on Candida [2] is 2 µg/mL (≈ 4.8 µM); in the series with Candida [3] it was 16 µg/mL (≈ 38.4 µM); in the series on Candida albicans [8], 2 µg/mL (≈ 4.8 µM); against Candida albicans [11], 0.5 µg/mL (≈ 1.2 µM). Besides, the MIC90 was determined as 64 µg/mL (≈ 154 µM) against Candida [2], 32 µg/mL (≈ 76.8 µM) with Candida [3], 16 µg/mL (≈ 38.4 µM) against Candida albicans [8] and 2 µg/mL (≈ 4.8 µM) with Candida albicans [11]. Moreover, the Resistance in the series on Candida [4], in the series on Candida albicans [5], in the series on Candida albicans [7] and in the series with Candida [9] was 0% in each case. The Ratio in series [10] came out at 3.
For `Clc1ccc(-c2c[nH]cc2[C@@H](c2ccc(Cl)cc2Cl)n2cnnc2)cc1`, the Range in the series on Candida albicans [17], in the series on Candida [2], in the series on Candida [19] and in the series on Candida albicans [21] was more than 256 µg/mL throughout. Moreover, the MIC50 against Candida [2], against Candida [19], with Candida albicans [8] and in the series with Candida albicans [11] was more than 256 µg/mL in each case. Moreover, the MIC90 against Candida [2], in the series with Candida [19], against Candida albicans [8] and in the series with Candida albicans [11] was more than 256 µg/mL throughout. The Resistance in the series with Candida [18] turned out to be 100%; in the series with Candida albicans [5], 77%; in the series on Candida albicans [7] it was 94%; in the series on Candida [20], 100%. Besides, the MIC in the series with Candida albicans [8] turned out to be 165 µg/mL (≈ 408 µM); against Candida albicans [11] it was 128 µg/mL (≈ 317 µM). The Ratio in [10] was determined as 49.
`c1ccc(-c2ccc([C@@H](c3ccccc3)n3ccnc3)cc2)cc1` [BIFONAZOLE]: in the series with Candida albicans [22], the MIC90 ratio came out at 1.
